What is called IC50 is the concentration that gives 50% inhibition. A low value points to greater potency in that assay.

The text below walks through data of ChEMBL document CHEMBL1143334, “Peri-substituted hexahydro-indolones as novel, potent and selective human EP3 receptor antagonists” (Bioorg Med Chem Lett, 2009).

The target in data set [1] is T1, Prostaglandin E2 receptor EP3 subtype (Homo sapiens) (UniProt P43115).
T1 sequence (whole entry): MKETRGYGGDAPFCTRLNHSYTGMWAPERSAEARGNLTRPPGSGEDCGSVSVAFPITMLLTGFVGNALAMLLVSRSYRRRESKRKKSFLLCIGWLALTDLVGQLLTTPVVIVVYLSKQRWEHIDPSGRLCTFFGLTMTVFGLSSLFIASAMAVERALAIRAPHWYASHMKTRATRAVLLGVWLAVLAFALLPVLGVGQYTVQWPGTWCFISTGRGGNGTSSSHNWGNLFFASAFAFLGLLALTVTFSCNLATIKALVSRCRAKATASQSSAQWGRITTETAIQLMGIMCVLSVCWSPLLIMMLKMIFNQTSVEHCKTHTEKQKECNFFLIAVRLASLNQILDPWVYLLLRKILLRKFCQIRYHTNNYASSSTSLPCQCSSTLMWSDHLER
The experiment in a line: Ratio of IC50 for human EP3 receptor in presence of 10% human serum to IC50 for human EP3 receptor in buffer. In short, it runs like this: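 Displacement of [3H]-PGE2 from human EP3 membrane preparations was run both with 10% human serum and in buffer alone. Fold-shift is IC50 with serum divided by IC50 in buffer.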

For data set [2], the target named is T2, Prostaglandin E2 receptor EP3 subtype (Homo sapiens, UniProt P43115).
T2 sequence (P43115 whole entry): T1 sequence (whole entry)
The experiment in a line: Displacement of [3H]PGE2 from human EP3 receptor. In short, it runs like this:
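Displacement of [3H]-PGE2 from human EP3 receptor membrane preparations was run in buffer. IC50 values come from at least three experiments each.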

Data set [3] can be described thus: Metabolic stability in rat liver microsomes after 30 mins. Type of data set: ADME, Microsome. Particulars: read-out: Stability. In short, it runs like this:
(§1)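 Compound was incubated 30 min with liver microsomes from each species. Percent parent remaining was measured by LC/MS/MS.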
(Liver microsomes are a subcellular fraction often used to study metabolism.)

The nature of data set [4]: Metabolic stability in human liver microsomes after 30 mins. Format: ADME, Microsome. The conditions noted are these: read-out: Stability. In outline:
as §1

With `COC(=O)C12CCCC(/C=C/C(=O)NS(=O)(=O)c3ccc(F)c(F)c3)=C1N(Cc1ccc(Cl)cc1Cl)C(=O)C2` (stereo not given), the fold change (FC) in data set [1] came out at 22. The 50% inhibitory concentration (IC50) in data set [2] worked out at 20.6 nM.
In the same order, the values of `CC12CCCC(/C=C/C(=O)NS(=O)(=O)c3ccc(F)c(F)c3)=C1N(Cc1ccc(Cl)cc1Cl)C(=O)C2` (stereo not given) are 18 and 3.4 nM.
Regarding `COc1cccc(CN2C(=O)CC3(C)CCCC(/C=C/C(=O)NS(=O)(=O)c4cc(F)cc(F)c4)=C23)c1` (stereo not given), the fold change (FC) in data set [1] turned out to be 62.4. In addition, in data set [2], the IC50 is 5.6 nM.
`CC12CCCC(/C=C/C(=O)NS(=O)(=O)c3cc(Cl)c(Cl)s3)=C1N(Cc1cccc(Cl)c1)C(=O)C2` (stereo not given): in data set [1], the fold change (FC) was 16.3. For the same molecule, the IC50 in data set [2] was found to be 2.2 nM.
`CC12CCCC(/C=C/C(=O)NS(=O)(=O)c3cc(F)cc(F)c3)=C1N(Cc1cccc(Cl)c1Cl)C(=O)C2` (stereo not given): the fold change (FC) in data set [1] was found to be 33.7. This molecule displayed an IC50 in data set [2] of 3.8 nM.
In the case of `COC(=O)C12CCCC(/C=C/C(=O)NS(=O)(=O)c3cc(F)c(F)cc3F)=C1N(Cc1ccc(Cl)cc1Cl)C(=O)C2` (stereo not given), in data set [1], the fold change (FC) was 47.1. The same molecule gave an IC50 in data set [2] of 11.2 nM.
For the molecule `CC12CCCC(/C=C/C(=O)NS(=O)(=O)c3cc(Cl)c(Cl)s3)=C1N(Cc1cccc(F)c1)C(=O)C2` (stereo not given), the remaining at 0.5 h is 18% in data set [3] and 67% in data set [4]. For the same molecule, in data set [1], the fold change (FC) was found to be 8.2. In data set [2], this molecule showed an IC50 of 9.5 nM.
On to `COc1cccc(CN2C(=O)CC3(C)CCCC(/C=C/C(=O)NS(=O)(=O)c4cc(F)c(F)cc4F)=C23)c1` (stereo not given), for which the remaining at 0.5 h is 84% in data set [3] and 76% in data set [4]. In addition, the fold change (FC) in data set [1] worked out at 6.2. The IC50 in data set [2] worked out at 5.6 nM.
In the case of `CC12CCCC(CCC(=O)NS(=O)(=O)c3cc(F)c(F)cc3F)=C1N(Cc1ccc(F)c(F)c1)C(=O)C2` (stereo not given), the fold change (FC) in data set [1] was 33.2. Further, the IC50 in data set [2] came out at 1.8 nM.
In the case of `CC12CCCC(/C=C/C(=O)NS(=O)(=O)c3ccc(F)c(F)c3)=C1N(Cc1ccc(F)cc1)C(=O)C2` (stereo not given), the fold change (FC) in data set [1] came out at 15.9. In data set [2], the IC50 is 2.5 nM.
On to `CC12CCCC(/C=C/C(=O)NS(=O)(=O)c3cc(Cl)c(Cl)s3)=C1N(Cc1ccc(Cl)cc1Cl)C(=O)C2` (stereo not given), for which the results for the remaining at 0.5 h in data set [3] and in data set [4] were 60% and 58%, respectively. Also, the fold change (FC) in data set [1] stood at 38.4. In data set [2], the IC50 is 2.3 nM.
Regarding `C[C@]12CCC[C@@H](CCC(=O)NS(=O)(=O)c3cc(F)c(F)cc3F)[C@H]1N(Cc1ccc(F)c(F)c1)C(=O)C2`, in data set [1], the fold change (FC) is 25.7. The IC50 in data set [2] amounted to 557 nM.
Consider `CC12CCCC(/C=C/C(=O)NS(=O)(=O)c3ccc(F)cc3)=C1N(Cc1ccc(Cl)cc1Cl)C(=O)C2` (stereo not given), for which the remaining at 0.5 h in data set [3] was determined as 64%; in data set [4], 70%. The fold change (FC) in data set [1] is 21.2. The IC50 in data set [2] worked out at 15.2 nM.
In the case of `CC12CCCC(/C=C/C(=O)NS(=O)(=O)c3cc(F)cc(F)c3)=C1N(Cc1ccc(F)c(F)c1)C(=O)C2` (stereo not given), the fold change (FC) in data set [1] came out at 217. This molecule also had an IC50 in data set [2] of 9.2 nM.
For `CC12CCCC(/C=C/C(=O)NS(=O)(=O)c3cc(Cl)cc(Cl)c3)=C1N(Cc1ccc(Cl)cc1Cl)C(=O)C2` (stereo not given), the remaining at 0.5 h worked out at 62% in data set [3] and 70% in data set [4]. Also, the fold change (FC) in data set [1] came out at 61.2. The molecule also gave an IC50 in data set [2] of 9.8 nM.
In the same order, the values of `CC12CCCC(/C=C/C(=O)NS(=O)(=O)c3ccc(Cl)s3)=C1N(Cc1ccc(Cl)cc1Cl)C(=O)C2` (stereo not given) are 68%, 75%, 6.9 and 13.4 nM.
For `CC12CCCC(/C=C/C(=O)NS(=O)(=O)c3cccs3)=C1N(Cc1ccc(Cl)cc1Cl)C(=O)C2` (stereo not given), the remaining at 0.5 h amounted to 79% in data set [3] and 78% in data set [4]. For the same molecule, the fold change (FC) in data set [1] amounted to 25.2. The same molecule had an IC50 in data set [2] of 57.2 nM.
`COC(=O)C12CCCC(/C=C/C(=O)NS(=O)(=O)c3cc(Cl)c(Cl)s3)=C1N(Cc1ccc(F)c(F)c1)C(=O)C2` (stereo not given): the fold change (FC) in data set [1] came to 308. For the same molecule, the IC50 in data set [2] is 29.9 nM.
